In ChEMBL document CHEMBL4334465, “SAR Studies on Aromatic Acylhydrazone-Based Inhibitors of Fungal Sphingolipid Synthesis as Next-Generation Antifungal Agents” (J Med Chem, 2019):
In brackets after ≈: the same amount, converted by molar mass.

Experiments:
Candida albicans [1] = test: Antifungal activity against Candida albicans assessed as FICI in presence of caspofungin; type: functional
Outline: (§1)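 Checkerboard combination scored by fractional inhibitory concentration index. Acylhydrazone serially diluted 16 to 0.015 μg/mL (11 dilutions). Partner drug in seven dilutions: fluconazole 12 to 0.19 μg/mL, amphotericin B 5 to 0.078 μg/mL, caspofungin, itraconazole or voriconazole 8 to 0.007 μg/mL.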

Cryptococcus neoformans [2] = test: Antifungal activity against Cryptococcus neoformans H99 assessed as FICI in presence of itraconazole; type: functional, var grubii H99; outline: as §1
Candida albicans [3] = test: Antifungal activity against Candida albicans assessed as FICI in presence of itraconazole; type: functional; outline: as §1
Candida parapsilosis [4] = test: Antifungal activity against Candida parapsilosis assessed as FICI in presence of voriconazole; type: functional; outline: as §1
Pichia kudriavzevii [5] = test: Antifungal activity against Candida krusei measured after 24 to 72 hrs; type: functional
Outline: (§2)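 MIC by modified CLSI broth microdilution. Candida strains grown in YNB without ammonium sulfate or amino acids with 1% asparagine, pH 7.0, 2% glucose. Inoculum per CLSI M27A3. Compound serially diluted 32 to 0.03 μg/mL. Incubation 37°C, 5% CO₂, 24–72 h, then OD450. MIC80 taken as the lowest concentration giving 80% growth inhibition versus untreated control.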

Pichia kudriavzevii [6] = test: Antifungal activity against fluconazole-resistant Candida krusei assessed as FICI in presence of caspofungin; type: functional
Outline: (§3)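 Checkerboard in 96-well plate. Test compound diluted 16 to 0.015 μg/mL (11 dilutions) against the partner drug in seven dilutions: fluconazole 12 to 0.19 μg/mL, caspofungin, itraconazole or voriconazole 8 to 0.007 μg/mL. Fractional inhibitory concentration index (FICI) calculated from the combinations.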

Candida parapsilosis [7] = test: Antifungal activity against Candida parapsilosis assessed as FICI in presence of itraconazole; type: functional; outline: as §1
Cryptococcus neoformans [8] = test: Fungicidal activity against Cryptococcus neoformans H99 measured after 72 hrs by time-kill assay; type: functional, var grubii H99
Outline: (§4)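 Overnight C. neoformans washed in PBS and resuspended in HEPES-buffered YNB, pH 7.4. 2 × 10⁴ cells exposed to a range of drug concentrations in 10 mL with 0.5% DMSO final, at 37°C, 5% CO₂, shaking at 200 rpm. Aliquots sampled over 96 h, diluted and plated on YPD; CFU counted after 48 h at 30°C.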

Cryptococcus neoformans [9] = test: Antifungal activity against Cryptococcus neoformans H99 assessed as FICI in presence of fluconazole; type: functional, var grubii H99; outline: as §1
Aspergillus fumigatus [10] = test: Antifungal activity against Aspergillus fumigatus assessed as FICI in presence of voriconazole; type: functional; outline: as §1
Pichia kudriavzevii [11] = test: Antifungal activity against fluconazole-resistant Candida krusei assessed as FICI in presence of itraconazole; type: functional; outline: as §3
Candida parapsilosis [12] = test: Antifungal activity against Candida parapsilosis measured after 24 to 72 hrs; type: functional; details: Lodderomyces parapsilosis
Outline: (§5)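 Modified CLSI broth microdilution with inoculum per M27A3. Compounds were serially diluted 32 to 0.03 μg/mL. Media: C. neoformans in HEPES-buffered YNB without amino acids (pH 7.0, 2% glucose); Candida strains in YNB without ammonium sulfate or amino acids plus 1% asparagine (pH 7.0, 2% glucose); A. fumigatus in RPMI (pH 7.0, 2% glucose).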

Candida parapsilosis [13] = test: Antifungal activity against Candida parapsilosis assessed as FICI in presence of caspofungin; type: functional; outline: as §1
Candida albicans [14] = test: Antifungal activity against Candida albicans assessed as FICI in presence of voriconazole; type: functional; outline: as §1
Aspergillus fumigatus [15] = test: Antifungal activity against Aspergillus fumigatus assessed as FICI in presence of itraconazole; type: functional; outline: as §1
Aspergillus fumigatus [16] = test: Antifungal activity against Aspergillus fumigatus measured after 24 to 72 hrs; type: functional; outline: as §5
Cryptococcus neoformans [17] = test: Antifungal activity against Cryptococcus neoformans H99 assessed as FICI in presence of amphotericin B; type: functional, var grubii H99; outline: as §1
[18] = Selectivity index, ratio of LD50 for human A549 cells to MIC80 for Cryptococcus neoformans H99; type: toxicity; details: read-out: Selectivity Index
Outline: (§6)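 SI = LD₅₀/MIC₈₀. Cytotoxicity: A549 or HepG2 cells (DMEM, 10% FBS, passage 7, 10⁵ cells/well) adhered 14 h, then exposed to 0.03–128 μg/mL for 24 or 48 h at 37°C, 5% CO₂; MTT 4 h, formazan dissolved in DMSO, read at 570 nm. MIC₈₀ against C. neoformans from broth microdilution in HEPES-buffered YNB, pH 7.0.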

Cryptococcus neoformans [19] = test: Fungicidal activity against Cryptococcus neoformans H99 measured up to 96 hrs by time-kill assay; type: functional, organism-based; details: var grubii H99; outline: as §4
Pichia kudriavzevii [20] = test: Antifungal activity against fluconazole-resistant Candida krusei assessed as FICI in presence of fluconazole; type: functional; outline: as §3
A549 = test: Cytotoxicity against human A549 cells after 24 to 48 hrs by MTT assay; type: functional; details: read-out: LD50 (the source's name)
Outline: (§7)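 A549 and HepG2 kept in DMEM with 10% FBS and 1% pen-strep. At passage 7, seeded at 10⁵ cells/well and allowed to adhere 14 h. Compound added at 0.03–128 μg/mL, untreated wells as controls. Incubation 37°C, 5% CO₂ for 24 or 48 h. MTT (5 mg/mL in PBS) added for 4 h, formazan dissolved in DMSO, OD570.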

Pichia kudriavzevii [21] = test: Antifungal activity against Candida krusei 6258 assessed as FICI in presence of itraconazole; type: functional; outline: as §1
Candida albicans [22] = test: Antifungal activity against Candida albicans measured after 24 to 72 hrs; type: functional; outline: as §5
Cryptococcus neoformans [23] = test: Antifungal activity against Cryptococcus neoformans H99 assessed as FICI in presence of voriconazole; type: functional, var grubii H99; outline: as §1
[Candida] auris [24] = Antifungal activity against Candida auris measured after 24 to 72 hrs; type: functional; details: Candidozyma auris; outline: as §5
HepG2 = test: Cytotoxicity against human HepG2 cells after 24 to 48 hrs by MTT assay; type: functional; details: read-out: LD50 (the source's name); outline: as §7
[Candida] auris [25] = Antifungal activity against Candida auris assessed as FICI in presence of itraconazole; type: functional, Candidozyma auris; outline: as §1
Pichia kudriavzevii [26] = test: Antifungal activity against fluconazole-resistant Candida krusei assessed as FICI in presence of voriconazole; type: functional; outline: as §3
[27] = Selectivity index, ratio of LD50 for human HepG2 cells to MIC80 for Cryptococcus neoformans H99; type: toxicity; details: read-out: Selectivity Index; outline: as §6
Aspergillus fumigatus [28] = test: Antifungal activity against Aspergillus fumigatus assessed as FICI in presence of fluconazole; type: functional; outline: as §1
[Candida] auris [29] = Antifungal activity against Candida auris assessed as FICI in presence of fluconazole; type: functional, Candidozyma auris; outline: as §1
Candida albicans [30] = test: Antifungal activity against Candida albicans assessed as FICI in presence of fluconazole; type: functional; outline: as §1
[Candida] auris [31] = Antifungal activity against Candida auris assessed as FICI in presence of caspofungin; type: functional, Candidozyma auris; outline: as §1
Pichia kudriavzevii [32] = test: Antifungal activity against Candida krusei 6258 assessed as FICI in presence of caspofungin; type: functional; outline: as §1
Cryptococcus neoformans [33] = test: Antifungal activity against Cryptococcus neoformans H99 measured after 24 to 72 hrs; type: functional; details: var grubii H99; outline: as §5
Pichia kudriavzevii [34] = test: Antifungal activity against Candida krusei 6258 assessed as FICI in presence of voriconazole; type: functional; outline: as §1
Pichia kudriavzevii [35] = test: Antifungal activity against Candida krusei 6258 assessed as FICI in presence of fluconazole; type: functional; outline: as §1
Candida parapsilosis [36] = test: Antifungal activity against Candida parapsilosis assessed as FICI in presence of fluconazole; type: functional; outline: as §1
[Candida] auris [37] = Antifungal activity against Candida auris assessed as FICI in presence of voriconazole; type: functional, Candidozyma auris; outline: as §1
Pichia kudriavzevii [38] = test: Antifungal activity against multi-drug resistant Candida krusei measured after 24 to 72 hrs; type: functional; outline: as §2
Cryptococcus neoformans [39] = test: Fungicidal activity against Cryptococcus neoformans H99 measured after 6 hrs by time-kill assay; type: functional, var grubii H99; outline: as §4

| Structure (SMILES) | fractional inhibitory concentration index (FICI) (Candida albicans [1]) | fractional inhibitory concentration index (FICI) (Cryptococcus neoformans [2]) | fractional inhibitory concentration index (FICI) (Candida albicans [3]) | fractional inhibitory concentration index (FICI) (Candida parapsilosis [4]) | MIC80 (Pichia kudriavzevii [5]) | fractional inhibitory concentration index (FICI) (Pichia kudriavzevii [6]) | fractional inhibitory concentration index (FICI) (Candida parapsilosis [7]) | fractional inhibitory concentration index (FICI) (Cryptococcus neoformans [9]) | fractional inhibitory concentration index (FICI) (Aspergillus fumigatus [10]) | fractional inhibitory concentration index (FICI) (Pichia kudriavzevii [11]) | MIC80 (Candida parapsilosis [12]) | fractional inhibitory concentration index (FICI) (Candida parapsilosis [13]) | fractional inhibitory concentration index (FICI) (Candida albicans [14]) | fractional inhibitory concentration index (FICI) (Aspergillus fumigatus [15]) | MIC80 (Aspergillus fumigatus [16]) | fractional inhibitory concentration index (FICI) (Cryptococcus neoformans [17]) | selectivity ratio [18] | Activity (Cryptococcus neoformans [19]) | CC50 (A549) | fractional inhibitory concentration index (FICI) (Pichia kudriavzevii [21]) | further results |
| --- | --- | --- | --- | --- | --- | --- | --- | --- | --- | --- | --- | --- | --- | --- | --- | --- | --- | --- | --- | --- | --- |
| O=C(N/N=C/c1ccc(Br)cc1O)c1ccc(Br)cc1Br | 0.502 | 0.072 | 0.128 | 0.076 | > 16 µg/mL | 2 | 0.124 | 0.065 | 0.515 | 0.252 | 8 µg/mL (≈ 16.8 µM) | 2 | 0.256 | 0.484 | > 16 µg/mL | 0.086 | 1070 | Dose-dependent effect | 64 µg/mL (≈ 134 µM) | 1.063 | MFC100 (Cryptococcus neoformans [8]): 0.06 µg/mL (≈ 0.126 µM); fractional inhibitory concentration index (FICI) (Pichia kudriavzevii [20]): 2; MIC80 (Candida albicans [22]): > 16 µg/mL; fractional inhibitory concentration index (FICI) (Cryptococcus neoformans [23]): 0.072; MIC80 ([Candida] auris [24]): > 16 µg/mL; CC50 (HepG2): 128 µg/mL (≈ 268 µM); fractional inhibitory concentration index (FICI) ([Candida] auris [25]): 0.508; fractional inhibitory concentration index (FICI) (Pichia kudriavzevii [26]): 0.281; selectivity ratio [27]: 2130; fractional inhibitory concentration index (FICI) (Aspergillus fumigatus [28]): 2; fractional inhibitory concentration index (FICI) ([Candida] auris [29]): 2; fractional inhibitory concentration index (FICI) (Candida albicans [30]): 0.625; fractional inhibitory concentration index (FICI) ([Candida] auris [31]): 2; fractional inhibitory concentration index (FICI) (Pichia kudriavzevii [32]): 2; MIC80 (Cryptococcus neoformans [33]): 0.06 µg/mL (≈ 0.126 µM); fractional inhibitory concentration index (FICI) (Pichia kudriavzevii [34]): 1.25; fractional inhibitory concentration index (FICI) (Pichia kudriavzevii [35]): 2; fractional inhibitory concentration index (FICI) (Candida parapsilosis [36]): 1.002; fractional inhibitory concentration index (FICI) ([Candida] auris [37]): 1.016 |
| O=C(N/N=C/c1cc(Cl)cc(Cl)c1O)c1ccc(Br)c(Br)c1 | 1 | 0.247 | 0.091 | 1.5 | 0.25 µg/mL (≈ 0.535 µM) | 1.004 | 1.25 | 0.237 | 1.031 | 1.24 | 1 µg/mL (≈ 2.14 µM) | 0.501 | 0.077 | 1.008 | 8 µg/mL (≈ 17.1 µM) | 0.247 | 1070 | Dose-dependent effect | 32 µg/mL (≈ 68.5 µM) | 0.53 | MIC80 (Pichia kudriavzevii [38]): 0.25 µg/mL (≈ 0.535 µM); MFC100 (Cryptococcus neoformans [39]): 1 µg/mL (≈ 2.14 µM); MIC80 (Candida albicans [22]): 2 µg/mL (≈ 4.28 µM); fractional inhibitory concentration index (FICI) (Cryptococcus neoformans [23]): 0.247; MIC80 ([Candida] auris [24]): 0.5 µg/mL (≈ 1.07 µM); CC50 (HepG2): 32 µg/mL (≈ 68.5 µM); fractional inhibitory concentration index (FICI) ([Candida] auris [25]): 1.12; fractional inhibitory concentration index (FICI) (Pichia kudriavzevii [26]): 1.03; selectivity ratio [27]: 1070; fractional inhibitory concentration index (FICI) (Aspergillus fumigatus [28]): 2; fractional inhibitory concentration index (FICI) ([Candida] auris [29]): 0.5; fractional inhibitory concentration index (FICI) (Candida albicans [30]): 0.252; fractional inhibitory concentration index (FICI) ([Candida] auris [31]): 0.5; fractional inhibitory concentration index (FICI) (Pichia kudriavzevii [32]): 1.001; MIC80 (Cryptococcus neoformans [33]): 0.03 µg/mL (≈ 0.0642 µM); fractional inhibitory concentration index (FICI) (Pichia kudriavzevii [34]): 0.56; fractional inhibitory concentration index (FICI) (Pichia kudriavzevii [35]): 0.25; fractional inhibitory concentration index (FICI) (Candida parapsilosis [36]): 0.258; fractional inhibitory concentration index (FICI) ([Candida] auris [37]): 0.5 |
